# In ChEMBL document CHEMBL3596186, “Synthesis and biological evaluation of diarylthiazole derivatives as antimitotic and antivascular agents with potent antitumor activity” (Bioorg Med Chem, 2015):
# Activity calls are given as the source filed them. The rule behind the calls is not given here.
# Columns and labels:
# [1] = tested on: SK-OV-3; assay: Antiproliferative activity against human SKOV3 cells after 48 hrs by MTT assay; type: functional, cell-based; conditions: SK-OV-3, 48 h
# How it was run: (§1)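 HCT116, HepG2, SMMC-7721, SK-OV-3 and A2780s grown in DMEM; A549 and MCF-7 in RPMI-1640; all with 10% FBS and penicillin/streptomycin at 37 °C, 5% CO2. Log-phase cells at 40,000-50,000 cells/mL treated with graded concentrations for 48 h. MTT 3 h, DMSO solubilization, A570. IC50 from percent growth versus untreated control; mean ± SEM of ≥3 independent dose-response experiments.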
# [2] = Antiproliferative activity against human A2780S cells after 48 hrs by MTT assay; type: functional, cell-based; conditions: A2780, 48 h; how it was run: as §1
# [3] = Antiproliferative activity against human […] cells after 48 hrs by MTT assay; type: functional, cell-based; how it was run: as §1
# [4] = tested on: HCT-116; assay: Antiproliferative activity against human HCT116 cells after 48 hrs by MTT assay; type: functional, cell-based; conditions: HCT-116, 48 h; how it was run: as §1
# [5] = tested on: HepG2; assay: Antiproliferative activity against human HepG2 cells after 48 hrs by MTT assay; type: functional, cell-based; conditions: HepG2, 48 h; how it was run: as §1
# [6] = tested on: Mus musculus; assay: Toxicity in Balb/c athymic nude mouse xenografted with human SKOV3 cells assessed as loss in body weight at 10 mg/kg, ip administered daily; type: organism-based, SK-OV-3; conditions: in vivo
# How it was run: (§2)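 Female Balb/C athymic nude mice, 5-6 weeks old, bearing s.c. right-flank xenografts (cells in HBSS). Once tumors averaged 100 mm3, animals were randomized into groups of 6 and dosed i.p. once daily. Body weight was recorded every two days during treatment.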
# [7] = tested on: Mus musculus; assay: Toxicity in Balb/c athymic nude mouse xenografted with human HCT116 cells assessed as loss in body weight at 10 mg/kg, ip administered daily; type: organism-based, HCT-116; conditions: in vivo; how it was run: as §2
# [8] = tested on: HCT-116; assay: Antitumor activity against human HCT116 cells xenografted in Balb/c athymic nude mouse assessed as tumor growth inhibition at 10 mg/kg, ip administered daily after 42 days; type: functional; conditions: HCT-116, ip, 1008 h, read-out: TGI
# How it was run: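 Female Balb/C athymic nude mice, 5-6 weeks old, given s.c. tumor cells in HBSS into the right flank. Once tumors averaged 100 mm3, animals were randomized into groups of 6 and given daily i.p. injections. Tumor volume (π/6 × length × width²) was measured every two days. Inhibition = (1 − treated/control tumor weight) × 100%, taken at day 42.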
# [9] = Inhibition of pig microtubule polymerization after 30 mins by turbidimetric assay; parameters: species or system Sus scrofa
# How it was run: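 Porcine-brain MAP-rich tubulin at 3 mg/mL preincubated 30 min at 4 °C in 0.1 M PIPES pH 6.9, 2 mM MgCl2, 0.5 mM EGTA. Compounds added 2 min before the run, then 1 mM GTP. Turbidity followed kinetically at 340 nm at 37 °C; assembly IC50 derived by Hamel's method.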
# [10] = Antiproliferative activity against human doxorubicin-resistant MCF7 cells after 48 hrs by MTT assay; type: functional, cell-based; conditions: MCF7, 48 h
# How it was run: (§3)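 MCF-7/ADR (doxorubicin-resistant) and A549/T (taxol-resistant) cells in RPMI-1640 with 10% FBS and penicillin/streptomycin. Log-phase cells at 40,000-50,000 cells/mL exposed to graded concentrations for 48 h. MTT 3 h, DMSO solubilization, absorbance 570 nm. IC50 from percent growth versus untreated control; mean ± SEM of ≥3 independent experiments.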
# [11] = biological target: Tubulin (Homo sapiens) (UniProt P68371+Q9H4B7+P0DPH7+P68366+Q13509+Q71U36+P04350+Q3ZCM7+P07437+P68363+Q9BQE3+Q6PEY2+Q13885+Q9BVA1+Q9BUF5); assay: Binding affinity to tubulin in human HepG2 cells at 5 uM after 4 hrs by EBI competition assay; type: cell-based
# How it was run: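 HepG2 cells seeded at 500,000 cells/well, allowed to adhere, then treated with compound for 4 h. EBI added at 100 µM for 1.5 h. Cell extracts (about 20 µg protein) run on 10% SDS-PAGE, blotted to PVDF, probed with anti-β-tubulin, detected by ECL with GAPDH as loading control. Read-out is loss of the faster-migrating β-tubulin–EBI adduct band.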
# [12] = tested on: NCI-H1975; assay: Antiproliferative activity against human gefitinib-resistant NCI-H1975 cells after 48 hrs by MTT assay; type: functional, cell-based; conditions: NCI-H1975, 48 h
# [13] = tested on: A549; assay: Antiproliferative activity against human taxol-resistant A549 cells after 48 hrs by MTT assay; type: functional, cell-based; conditions: A549, 48 h; how it was run: as §3
# [14] = tested on: MCF7; assay: Antiproliferative activity against human MCF7 cells after 48 hrs by MTT assay; type: functional, cell-based; conditions: MCF7, 48 h; how it was run: as §1
# [15] = tested on: A549; assay: Resistance ratio, ratio of IC50 for human taxol-resistant A549 cells to IC50 for human A549 cells; type: functional
# How it was run: (§4)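 MTT assay: log-phase cells at 40,000-50,000 cells/mL in RPMI-1640 with 10% FBS, exposed to graded concentrations for 48 h, then MTT 3 h, DMSO solubilization, absorbance at 570 nm. IC50 from growth versus untreated control, at least three independent experiments. Ratio = resistant-line IC50 / parental-line IC50.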
# [16] = tested on: NCI-H1975; assay: Resistance ratio, ratio of IC50 for human gefitinib-resistant NCI-H1975 cells to IC50 for human HCC827 cells; type: functional
# [17] = Antiproliferative activity against human HCC827 cells after 48 hrs by MTT assay; type: functional, cell-based; conditions: HCC827, 48 h
# [18] = tested on: A549; assay: Antiproliferative activity against human A549 cells after 48 hrs by MTT assay; type: functional, cell-based; conditions: A549, 48 h; how it was run: as §1
# [19] = tested on: MCF7; assay: Resistance ratio, ratio of IC50 for human doxorubicin-resistant MCF7 cells to IC50 for human MCF7 cells; type: functional; how it was run: as §4
SMILES,IC50 [1] [nM],IC50 [2] [nM],IC50 [3] [nM],IC50 [4] [nM],IC50 [5] [nM],further results
CCOc1ccc(-c2nc(C(OCC)OCC)sc2-c2cc(OC)c(OC)c(OC)c2)cc1,> 5000,> 5000,> 5000,> 5000,> 5000,–
CCOc1ccc(-c2nc(NS(=O)(=O)c3ccc(Br)cc3C(F)(F)F)sc2-c2cc(OC)c(OC)c(OC)c2)cc1,> 5000,> 5000,> 5000,> 5000,> 5000,–
CCOc1ccc(-c2nc(N(CC)CC)sc2-c2cc(OC)c(OC)c(OC)c2)cc1,> 5000,> 5000,> 5000,> 5000,> 5000,–
CCOc1ccc(-c2nc(NS(=O)(=O)c3ccc(OC)c(F)c3)sc2-c2cc(OC)c(OC)c(OC)c2)cc1,> 5000,> 5000,> 5000,> 5000,> 5000,–
CCOc1ccc(-c2nc(NC(C)=O)sc2-c2cc(OC)c(OC)c(OC)c2)cc1,167,10.2,13,10.2,60.9,–
CCOc1ccc(-c2nc(NS(=O)(=O)c3ccc([N+](=O)[O-])cc3OC)sc2-c2cc(OC)c(OC)c(OC)c2)cc1,> 5000,> 5000,> 5000,> 5000,> 5000,–
O=c1[nH]cc(F)c(=O)[nH]1 [FLUOROURACIL],–,–,–,–,–,Activity [6]: Toxic; Activity [7]: Toxic; inhibition in vivo at 10 mg/kg [8]: 37.3%
CCOc1ccc(-c2nc(N(C)C)sc2-c2cc(OC)c(OC)c(OC)c2)cc1,> 5000,> 5000,> 5000,> 5000,> 5000,–
CCCN(CCC)c1nc(-c2ccc(OCC)cc2)c(-c2cc(OC)c(OC)c(OC)c2)s1,> 5000,> 5000,> 5000,> 5000,> 5000,–
C=CCN(CC=C)c1nc(-c2ccc(OCC)cc2)c(-c2cc(OC)c(OC)c(OC)c2)s1,> 5000,> 5000,> 5000,> 5000,> 5000,–
CCOc1ccc(-c2nc(NS(=O)(=O)c3ccsc3Cl)sc2-c2cc(OC)c(OC)c(OC)c2)cc1,> 5000,> 5000,> 5000,> 5000,> 5000,–
COc1ccc(/C=C\c2cc(OC)c(OC)c(OC)c2)cc1O [COMBRETASTATIN A4],–,–,–,–,–,IC50 [9]: 5910 nM
COc1cc2c(c(OC)c1OC)-c1ccc(OC)c(=O)cc1[C@@H](NC(C)=O)CC2 [COLCHICINE],–,–,–,–,–,IC50 [9]: 5020 nM
CCOc1ccc(-c2nc(C=O)sc2-c2cc(OC)c(OC)c(OC)c2)cc1,9,104,106,48,50,IC50 [9]: > 10000 nM
CCOC(=O)c1nc(-c2ccc(OCC)cc2)c(-c2cc(OC)c(OC)c(OC)c2)s1,> 5000,> 5000,> 5000,> 5000,> 5000,–
COc1cccc2c1C(=O)c1c(O)c3c(c(O)c1C2=O)C[C@@](O)(C(=O)CO)C[C@@H]3O[C@H]1C[C@H](N)[C@H](O)[C@H](C)O1 [DOXORUBICIN],–,–,–,–,–,IC50 [10]: 5300 nM
CCOc1ccc(-c2nc(C(C)(C)C)sc2-c2cc(OC)c(OC)c(OC)c2)cc1,> 5000,> 5000,> 5000,> 5000,> 5000,–
CCOc1ccc(-c2nc(NS(=O)(=O)c3ccc(C)c(C)c3)sc2-c2cc(OC)c(OC)c(OC)c2)cc1,> 5000,> 5000,> 5000,> 5000,> 5000,–
CCCC(=O)Nc1nc(-c2ccc(OCC)cc2)c(-c2cc(OC)c(OC)c(OC)c2)s1,105,18,11,18,76.8,Activity [11]: inactive; IC50 [9]: 9040 nM
CCOc1ccc(-c2nc(C)sc2-c2cc(OC)c(OC)c(OC)c2)cc1,68,106,126,64,368,IC50 [9]: > 10000 nM
CCOc1ccc(-c2ncsc2-c2cc(OC)c(OC)c(OC)c2)cc1,10,86,128,62,65,Activity [11]: inactive; IC50 [12]: 1120 nM; IC50 [13]: 425 nM; IC50 [14]: 1160 nM; Ratio IC50 [15]: 0.45; Ratio IC50 [16]: 2.38; IC50 [17]: 469 nM; IC50 [18]: 696 nM; IC50 [9]: 3550 nM; Ratio IC50 [19]: 1.3; IC50 [10]: 1560 nM
CCOc1ccc(-c2nc(NC(=O)CC)sc2-c2cc(OC)c(OC)c(OC)c2)cc1,60.4,5.1,10.8,50.5,40.6,IC50 [9]: > 10000 nM
CCOc1ccc(-c2nc(NC(=O)C(C)C)sc2-c2cc(OC)c(OC)c(OC)c2)cc1,85.2,22.5,65.2,22.5,177,–
CCNC(=O)Nc1nc(-c2ccc(OCC)cc2)c(-c2cc(OC)c(OC)c(OC)c2)s1,29.2,1.3,10.6,22.1,30.7,Activity [11]: inactive; IC50 [12]: 220 nM; IC50 [13]: 140 nM; IC50 [14]: 417 nM; Ratio IC50 [15]: 0.64; Ratio IC50 [16]: 0.35; IC50 [17]: 623 nM; IC50 [18]: 103 nM; IC50 [9]: 3900 nM; Ratio IC50 [19]: 1.7; IC50 [10]: 727 nM
CCOc1ccc(-c2sc(N)nc2-c2cc(OC)c(OC)c(OC)c2)cc1,8.4,8.6,10,9.2,8.3,–
CCOc1ccc(-c2nc(N(Cc3ccccc3)Cc3ccccc3)sc2-c2cc(OC)c(OC)c(OC)c2)cc1,> 5000,> 5000,> 5000,> 5000,> 5000,–
COc1ccc(-c2nc(N)sc2-c2cc(OC)c(OC)c(OC)c2)cc1,110,14,9,93.7,50.6,–
